According to ChEMBL document CHEMBL1123581, “Differential blockade of muscarinic receptor subtypes by polymethylene tetraamines. Novel class of selective antagonists of cardiac M-2 muscarinic receptors” (J Med Chem, 1987):

Legend:
[1] = target: Muscarinic acetylcholine receptor; experiment: Compound was evaluated for blocking activity on Muscarinic acetylcholine receptor in rat ileum; type: tissue-based
Method in brief: (§1)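 Male rat terminal ileum segment (20 mm, ~5 cm from ileocecal junction) or 2-mm longitudinal bladder strip, in Krebs-type solution. After 30 min equilibration, cumulative furtrethonium iodide curves (~3-fold steps) at 30-min intervals; antagonist incubated 30 min. Isometric contraction recorded.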

[2] = target: Muscarinic acetylcholine receptor; experiment: Compound was evaluated for blocking activity on Muscarinic acetylcholine receptor in rat bladder; method in brief: as §1
[3] = Selectivity ratio of pA2 of rat ileum to pA2 of rat bladder; type: tissue-based
Method in brief: (§2)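 Computed as the antilog of the difference between pA2 values for the two tissues (atria/ileum, atria/bladder, ileum/bladder). Each pA2 is a Schild value from muscarinic agonist dose ratios at three antagonist concentrations, each n≥5.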

[4] = Selectivity ratio of pA2 of guinea pig atria to pA2 of rat bladder; method in brief: as §2
[5] = Selectivity ratio of pA2 of guinea pig atria to pA2 of rat ileum; type: tissue-based; method in brief: as §2
[6] = target: Muscarinic acetylcholine receptor; experiment: Compound was evaluated for blocking activity on Muscarinic acetylcholine receptor in guinea pig atria; type: protein assay, Cavia porcellus

Structure (SMILES) | pA2 [1] | pA2 [2] | Ratio [3] | Ratio [4] | Ratio [5] | pA2 [6]
COc1ccccc1CNCCCCCCNCCCCCCCCCCCCNCCCCCCNCc1ccccc1OC.Cl | 7.62 | 7.13 | 3.09 | 1.66 | 0.54 | 7.35
COc1ccccc1CNCCCCCCNCCCCCCNCCCCCCNCc1ccccc1OC.Cl.Cl.Cl.Cl | 5.29 | 5.57 | 0.52 | 20 | 38 | 6.87
COc1ccccc1CNCCCCCCNCCCCCCCCCCNCCCCCCNCc1ccccc1OC.Cl.Cl.Cl.Cl | 5.73 | 5.49 | 1.74 | 166 | 95 | 7.71
COc1ccccc1CNCCCCCCNCCCCCCCCCNCCCCCCNCc1ccccc1OC.Cl.Cl.Cl.Cl | 5.81 | 6.08 | – | – | – | 7.96
